An excerpt weighted towards active compounds, which were near 2.9% of everything screened.
AI-2 QS modul: Vibrio harveyi AI-2 quorum sensing modulation. 300,000 tested, 0.4% active. Vibrio harveyi JMH597 AI-2 luminescence/OD600 ratio, 9 h; hits give low values; strain lacks LuxN and CqsS sensors; 0 = neutral-control median. activity change, % at 7.5 µM; in the data active = activity change below about -75%, passing the limit was not always enough; inconclusive = no clear call, values can overlap the other calls;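 also: luminescence divided by OD600 gain over 9 h not by final OD600 alone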
Runt-CBFb FRET: blocks binding of human RUNX1 Runt domain to CBFb | Cerulean-Runt/Venus-CBFb FRET ratio 530/480, 1 h | Q01196+Q13951 | 220,000 tested, 0.46% active | inhibition, % at 20 µM;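 active = inhibition over about 50% at 20 µM in the single-dose screen, limit read from the data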;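 also: 0% = DMSO wells and 100% = excess unlabeled CBFb competitor control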
Target sequence (Q01196 whole entry, looked up, the tested form may be a part): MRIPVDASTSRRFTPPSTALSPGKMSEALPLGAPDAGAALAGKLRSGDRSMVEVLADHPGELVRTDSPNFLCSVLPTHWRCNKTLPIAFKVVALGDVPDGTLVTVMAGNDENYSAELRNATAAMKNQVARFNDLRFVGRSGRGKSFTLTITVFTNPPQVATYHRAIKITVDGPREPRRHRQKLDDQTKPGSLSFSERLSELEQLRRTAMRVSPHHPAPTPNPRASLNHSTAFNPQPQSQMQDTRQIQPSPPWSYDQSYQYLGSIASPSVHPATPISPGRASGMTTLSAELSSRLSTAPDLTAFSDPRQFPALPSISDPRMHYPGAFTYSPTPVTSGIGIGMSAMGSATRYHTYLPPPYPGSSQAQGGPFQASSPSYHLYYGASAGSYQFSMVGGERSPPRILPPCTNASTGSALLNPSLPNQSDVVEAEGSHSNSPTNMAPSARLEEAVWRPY
Target sequence (Q13951 whole entry, looked up, the tested form may be a part): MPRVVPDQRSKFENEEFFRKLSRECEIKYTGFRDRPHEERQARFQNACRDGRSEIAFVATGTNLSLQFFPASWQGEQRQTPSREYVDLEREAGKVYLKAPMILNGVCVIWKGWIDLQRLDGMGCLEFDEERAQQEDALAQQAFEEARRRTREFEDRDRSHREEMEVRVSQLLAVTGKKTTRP
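Assay system: Cerulean-tagged RUNX1 Runt domain (FRET donor) fusion protein / Amount: 100 nM each of Venus-CBFb and Cerulean-Runt domain / Medium: Tris buffer pH 7.5 with salts and BSA / Also added: Venus-CBFb 100 nM / Schedule: 1 h complex formation plus 1 h compound treatment, room temperature / Signal: FRET fluorescence / Read-out: loss of energy transfer signal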
Runt-SMMHC FRET: blocks binding of human RUNX1 Runt domain to CBFb-SMMHC | Cerulean-Runt/Venus-CBFb-SMMHC FRET ratio 530/480, 1 h | inhibition, % at 20 µM | 220,000 tested, 0.74% active | AID 1434;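 active = mean inhibition across duplicate retests at 20 µM reaching about 50%, limit read from the data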;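 also: 0% = DMSO wells and 100% = wells with excess untagged CBFb-SMMHC; inhibitors lower the FRET ratio by blocking Runt binding to CBFb-SMMHC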
RanGTP-Impb inh: disruptors of Ran-importin-beta complex formation – biochemical, FRET, CFP-Ran, YFP-importin-beta, homogeneous, primary screen; cell-free CFP-Ran/YFP-importin-beta FRET ratio; 300,000 tested, 1.1% active; inhibition, % (test concentration not listed); AID 2216;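 active = more than half of the replicate wells show a fall in the fluorescence ratio signal beyond about 16%, limit read from the data, passing the limit was not always enough; inconclusive = exactly half of the replicate wells pass the set limit; inactive = fewer than half of replicates pass the limit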;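 also: 0% = DMSO wells and 100% = Ran loaded with GDP instead of GTP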
KLK7 zymogen act: activators of human kallikrein-7 zymogen | P49862 | purified proKLK7, EDANS-DABCYL substrate fluorescence; 100% is mature enzyme control, 0% vehicle | activation, % at 7 µM | 370,000 tested, 0.9% active | AID 652039;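 active = activation above the mean of all tested compounds plus 3 SD, computed per campaign excluding outliers beyond control limits, cut at about 13% in these data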
Wee1 degr inh: human Wee1 degradation inhibition, primary screen; 220,000 tested, 1.2% active; reporter increase, % at 5 µM; HeLa Luc-Wee1K328M stability, luciferase luminescence; 100% = proteasome inhibitor MG132 effect; P30291;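 active = activation above the mean of all tested compounds plus 3 SD, set per screening run, cut at about 8.8% in these data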;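 also: cells exposed to compound for 20 h before luminescence read; 0% = DMSO alone and 100% = MG132 at 30 µM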
KLK7 act conf: confirmation of human kallikrein-7 zymogen activators; shares compounds with KLK7 zymogen act; purified proKLK7, EDANS-DABCYL substrate fluorescence; scaled: vehicle 0, mature enzyme 100; activation, % at 7 µM; 3,200 tested, 68% active; AID 686949;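 active = activation, as change over the incubation, above the mean of all tested compounds plus 3 SD, cut at about 13% in these data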
EDANS interfere: counter-screen for kallikrein-7 activators: EDANS-DABCYL optical interference. shares compounds with KLK7 zymogen act. EDANS-DABCYL substrate fluorescence interference, no enzyme, 4 h; solvent 0%, active enzyme control 100%. activation, % at 7 µM. 3,200 tested, 80% active;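 active = activation above the all-compound mean plus 3 SD, ignoring values outside control-based bounds, cut at about 4.8% in these data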;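 also: value is the 4 h activation minus the activation read at time zero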
EDANS interf: optically interferes with EDANS-DABCYL fluorescence, kallikrein-7 activator counter-screen. shares compounds with KLK7 zymogen act. EDANS-DABCYL peptide fluorescence interference, no enzyme. EC50, µM. 250 tested, 20% active;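 active = compounds that raise the fluorescence signal in this interference counterscreen, with EC50 at or below 10 µM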;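 also: intact quenched peptide substrate alone read at 355 nm excitation and 520 nm emission; signal is fluorescence gain from T0 to T4 after four hours at room temperature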
* marks the source's active call; other numbers are inactive results; ? = inconclusive; / = no result given.

SMILES | AI-2 QS modul | Runt-CBFb FRET | Runt-SMMHC FRET | RanGTP-Impb inh | KLK7 zymogen act | Wee1 degr inh | KLK7 act conf | EDANS interfere | others
Cc1cccc(SC2CCN(C(=O)C3CCC(=O)N(C4CC4)C3)CC2)c1 (configuration not stated) | 4 | / | / | 3 | 0 | / | / | /
Cc1cc(C)nc(/N=C(\N)Nc2ccccc2-c2ccccc2)n1 | 13 | 1 | 0 | 3 | 0 | -4 | / | /
CCn1cc(C(=O)OCC(=O)c2ccc(Cl)cc2)c(=O)c2ccc(C)nc21 | -20 | -3 | 1 | -2 | 1 | -1 | / | /
Cc1cnc(C(=O)OCC(=O)Nc2cc(-c3ccccc3)nn2-c2ccccc2)cn1 | 15 | / | / | -2 | 0 | / | / | /
CC(=O)c1ccc(NC(=O)CSc2nnc(-c3ccncc3)o2)cc1 | 47 | / | / | 3 | 0 | / | / | /
O=C(COC(=O)c1cc(Cl)ccc1O)NNC(=O)c1ccccc1F | / | / | / | / | 86* | / | 137* | 124*
CC[C@]12c3[nH]c4ccccc4c3CCN1C(=O)C(CC(=O)NCCc1ccccn1)C[C@@H]2C(=O)N1CCN(C(=O)C2CC2)CC1 (some centres not stated) | / | / | / | / | 0 | / | / | /
N=c1oc2cc(O)ccc2cc1C(=O)Nc1nc2ccccc2s1 | 7 | 19 | 63* | 136* | 55* | 0 | 67* | 73*
O=C1c2ccccc2NC(c2cccc(O)c2)N1NS(=O)(=O)c1ccccc1 (configuration not stated) | 27 | 0 | 4 | -2 | 20* | 5 | 7 | 6.5*
CC[C@@]1(O)C(=O)OCc2c1cc1n(c2=O)Cc2cc3c(CN(C)C)c(O)ccc3nc2-1 | 1 | / | / | -224 | 60* | / | 70* | 76*
COc1ccc(NC(=O)CS(=O)CC(=O)Nc2cccc3cccnc23)cc1 (configuration not stated) | 12 | / | / | -3 | 0 | / | / | /
Cc1cc(-c2nc3cccnc3s2)ccc1NS(=O)(=O)c1cccs1 | 2 | 128* | 107* | 92* | 71* | 3 | 66* | 57*
CCCCN(CC)Cc1c(O)ccc2c3c(c(=O)oc12)CCC3 | 13 | 37 | 73* | -3 | 62* | -4 | 68* | 72*
CCC[n+]1c2ccccc2cc2ccccc21 | 2 | / | / | 155* | 77* | / | 73* | 81*
CCn1c(SCc2nc3ccccc3c(=O)[nH]2)nnc1C(C)NC(=O)c1ccccc1 (configuration not stated) | 29 | 2 | -6 | -6 | -1 | 1 | / | /
Cc1cc(=O)oc2cc(OC(=O)c3ccco3)ccc12 | -3 | 12 | 20 | 3 | 459* | 0 | 729* | 769*
CC(C#N)(NC(=O)COC(=O)c1ccccc1NCCO)C1CC1 (configuration not stated) | 15 | / | / | 4 | 19* | / | 25* | 34*
N#Cc1c(-c2ccco2)cc(-c2cccnc2)nc1N | 17 | -35 | -106 | 5 | 20* | -2 | 42* | 43*
Cc1ccc(C=Nc2ccccc2C(N)=O)cc1 | 34 | 6 | 3 | 5 | 19* | 3 | 40* | 31* | EDANS interf=>70
Cc1ccc(NC(=O)C(C)C(=O)Nc2ccc(C)cc2)cc1 | 12 | -1 | -2 | -2 | 0 | 2 | / | /
COc1ccccc1N1CCN(S(=O)(=O)c2c(C(=O)N3CCOCC3)c(C)n(C)c2C)CC1 | -6 | / | / | 0 | 0 | / | / | /
CCC(=O)Nc1nnc(/C=C/c2ccc(OC)cc2)s1 | 6 | -2 | 1 | 1 | -317 | 5 | / | /
CCOC(=O)C1=C(C)N=C2SCCC(=O)N2C1c1ccc(OC)cc1 (configuration not stated) | 11 | / | / | 3 | / | 3 | / | /
O=C(O)CCC(=O)c1cccc2ccccc12 | 6 | -1 | 4 | 0 | 1 | -3 | / | /
Cn1ccc2c(-c3cccc(C=O)c3)cc3c(c21)C1CCC3O1 (configuration not stated) | / | / | / | / | 17* | / | 15* | 14*
CC/C(C)=N/N1C(=O)c2ccccc2NC1(C)CC (configuration not stated) | 7 | 5 | 4 | -3 | 19* | -2 | 45* | 39*
